Measurements as given in ChEMBL document CHEMBL4138245, “Design and synthesis of novel quinacrine-[1,3]-thiazinan-4-one hybrids for their anti-breast cancer activity” (Eur J Med Chem, 2018).
Activity calls are given as the source filed them. No cut-off for these calls is given here.

Tests used:
[1] = Selectivity index, ratio of compound concentration for cell killing activity in human 184B5 cells to compound concentration for cell killing activity in human MCF7 cells; assay type: toxicity, cell-based; details: 184B5 cells versus MCF7 cells, read-out: Selectivity Index
MCF7 [2] = experiment: Downregulation of Cyclin-A protein expression in human MCF7 cells at 2 uM after 24 to 72 hrs by Western blot method; assay type: functional, cell-based
A549 = experiment: Antiproliferative activity against human A549 cells assessed as compound concentration required to show complete inhibition of cell viability up to 96 hrs by SRB assay; assay type: functional
BT-474 = experiment: Antiproliferative activity against human BT474 cells assessed as compound concentration required to show complete inhibition of cell viability up to 96 hrs by SRB assay; assay type: functional
[3] = Selectivity index, ratio of compound concentration for cell killing activity in human MCF10A cells to compound concentration for cell killing activity in human BT474 cells; assay type: toxicity, cell-based; details: MCF10A cells versus BT474 cells, read-out: Selectivity Index
BT-20 = experiment: Antiproliferative activity against human BT20 cells assessed as compound concentration required to show complete inhibition of cell viability up to 96 hrs by SRB assay; assay type: functional
SK-BR-3 = experiment: Antiproliferative activity against human SK-BR-3 cells assessed as compound concentration required to show complete inhibition of cell viability up to 96 hrs by SRB assay; assay type: functional
[4] = Selectivity index, ratio of compound concentration for cell killing activity in human MCF10A cells to compound concentration for cell killing activity in human SK-BR-3 cells; assay type: toxicity, cell-based; details: MCF10A cells versus SK-BR-3 cells, read-out: Selectivity Index
MDA-MB-231 [5] = experiment: Antiproliferative activity against human MDA-MB-231 cells assessed as compound concentration required to show complete inhibition of cell viability up to 96 hrs by SRB assay; assay type: functional
[6] = molecular target: Serine/threonine-protein kinase mTOR (Homo sapiens) (UniProt P42345); experiment: Inhibition of mTOR pathway in human MCF7 cells assessed as reduction in S6K phosphorylation at Thr389 residue at 2 uM after 24 hrs by Western blot method; assay type: cell-based
MDA-MB-231 [7] = experiment: Inhibition of DNA replication in human MDA-MB-231 cells assessed as EdU incorporation at 2 uM pretreated for 48 hrs followed by EdU addition at final 45 mins of 48 hrs incubation time (reference value: 45 to 63%); assay type: functional; design: scale not given: the % may be the effect or the level left
MDA-MB-231 [8] = experiment: Potency index, ratio of cisplatin IC50 to compound IC50 for antiproliferative activity against human MDA-MB-231 cells; assay type: functional
[9] = molecular target: RAC-alpha serine/threonine-protein kinase (Homo sapiens) (UniProt P31749); experiment: Upregulation of AKT phosphorylation at Thr308 residue in human MCF7 cells at 2 uM after 24 to 48 hrs by Western blot method; assay type: cell-based
RAC-alpha serine/threonine-protein kinase (Homo sapiens), sequence (P31749 whole entry): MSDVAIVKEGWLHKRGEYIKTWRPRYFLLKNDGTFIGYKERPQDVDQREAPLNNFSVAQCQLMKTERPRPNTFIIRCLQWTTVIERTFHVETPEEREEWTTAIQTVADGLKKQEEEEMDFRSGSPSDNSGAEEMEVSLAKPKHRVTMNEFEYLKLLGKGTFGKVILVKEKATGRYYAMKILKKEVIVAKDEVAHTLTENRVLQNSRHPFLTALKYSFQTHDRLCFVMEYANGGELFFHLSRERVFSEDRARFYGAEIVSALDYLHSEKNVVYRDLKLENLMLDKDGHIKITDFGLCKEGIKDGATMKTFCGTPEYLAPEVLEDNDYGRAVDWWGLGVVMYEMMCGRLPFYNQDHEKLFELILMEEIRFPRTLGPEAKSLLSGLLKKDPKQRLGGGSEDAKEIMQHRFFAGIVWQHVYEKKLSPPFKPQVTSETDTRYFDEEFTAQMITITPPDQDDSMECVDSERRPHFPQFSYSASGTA
Method in brief: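 MCF7 cells were treated with the compound, collected and PBS-washed, then lysed on ice (Triton X-100/Tris pH 7.4 buffer with PMSF and protease inhibitors). Lysates were BCA-quantified, and 30–40 µg protein was resolved on 8% or 10% SDS-PAGE. Proteins were semi-dry transferred to PVDF, milk-blocked and probed with primary antibody overnight at 4 °C, then detected by ECL. Blots are representative of three independent experiments.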

[10] = Selectivity index, ratio of compound concentration for cell killing activity in human MCF10A cells to compound concentration for cell killing activity in human LNCAP cells; assay type: toxicity, cell-based; details: MCF10A cells versus LNCAP cells, read-out: Selectivity Index
MCF7 [11] = experiment: Downregulation of Cyclin-B protein expression in human MCF7 cells at 2 uM after 24 to 72 hrs by Western blot method; assay type: functional, cell-based
MCF7 [12] = experiment: Antiproliferative activity against human MCF7 cells after 48 hrs by SRB assay; assay type: functional, cell-based; details: MCF7, 48 h
Method in brief: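 SRB assay: 5,000-10,000 cells/well plated, 24 h at 37 °C/5% CO2 before drug; seven concentrations from 100 μM down (two- to ten-fold serial dilutions, DMSO ≤0.1% final) for 48 h; TCA fixation (10% final, 60 min, 4 °C), 0.4% SRB in 1% acetic acid, solubilized in 10 mM Tris base, absorbance 515-564 nm; growth = (Ti−Tz)/(C−Tz)×100; IC50 from sigmoidal variable-slope fit; triplicates, ≥2 independent experiments.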

[13] = Selectivity index, ratio of compound concentration for cell killing activity in human MCF10A cells to compound concentration for cell killing activity in human MCF7 cells; assay type: toxicity, cell-based; details: MCF10A cells versus MCF7 cells, read-out: Selectivity Index
MCF7 [14] = experiment: Potency index, ratio of cisplatin IC50 to compound IC50 for antiproliferative activity against human MCF7 cells; assay type: functional
[15] = Selectivity index, ratio of compound concentration for cell killing activity in human MCF10A cells to compound concentration for cell killing activity in human BT20 cells; assay type: toxicity, cell-based; details: MCF10A cells versus BT20 cells, read-out: Selectivity Index
MDA-MB-468 = experiment: Antiproliferative activity against human MDA-MB-468 cells assessed as compound concentration required to show complete inhibition of cell viability up to 96 hrs by SRB assay; assay type: functional
MCF7 [16] = experiment: Antiproliferative activity against human MCF7 cells assessed as compound concentration required to show complete inhibition of cell viability up to 96 hrs by SRB assay; assay type: functional
[17] = Selectivity index, ratio of compound concentration for cell killing activity in human 184B5 cells to compound concentration for cell killing activity in human PC3 cells; assay type: toxicity, cell-based; details: 184B5 cells versus PC3 cells, read-out: Selectivity Index
[18] = molecular target: Serine/threonine-protein kinase mTOR (Homo sapiens) (UniProt P42345); experiment: Inhibition of mTOR pathway in human MCF7 cells assessed as reduction in S6K phosphorylation at Ser371 residue at 2 uM after 6 to 24 hrs by Western blot method; assay type: cell-based
LNCaP = experiment: Antiproliferative activity against human LNCAP cells assessed as compound concentration required to show complete inhibition of cell viability up to 96 hrs by SRB assay; assay type: functional
[19] = Selectivity index, ratio of compound concentration for cell killing activity in human 184B5 cells to compound concentration for cell killing activity in human NCI-H1975 cells; assay type: toxicity, cell-based; details: 184B5 cells versus NCI-H1975 cells, read-out: Selectivity Index
MCF7 [20] = experiment: Cell cycle arrest in human MCF7 cells assessed as accumulation at S phase at 2 uM after 48 hrs by propidium iodide staining based flow cytometry; assay type: functional
Method in brief: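 MCF7, MDA-MB231 and non-cancer 184B5 breast cells exposed to 2 μM for 48 h, then cell-cycle analysis by flow cytometry; duplicates, repeated three times.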

MDA-MB-453 = experiment: Antiproliferative activity against human MDA-MB-453 cells assessed as compound concentration required to show complete inhibition of cell viability up to 96 hrs by SRB assay; assay type: functional
[21] = molecular target: Serine/threonine-protein kinase mTOR (Homo sapiens) (UniProt P42345); experiment: Inhibition of mTOR phosphorylation at S2448 residue in human MCF7 cells at 2 uM after 6 hrs by Western blot method; assay type: cell-based
[22] = Selectivity index, ratio of compound concentration for cell killing activity in human 184B5 cells to compound concentration for cell killing activity in human MDA-MB-231 cells; assay type: toxicity, cell-based; details: 184B5 cells versus MDA-MB-231 cells, read-out: Selectivity Index
PC-3 = experiment: Antiproliferative activity against human PC3 cells assessed as compound concentration required to show complete inhibition of cell viability up to 96 hrs by SRB assay; assay type: functional

## COc1ccc2nc3cc(Cl)ccc3c(NCCCN3C(=O)CCSC3c3cccs3)c2c1 (stereo not given)
[1]
  selectivity ratio: 3 to 6
MCF7 [2]
  Activity: Active
A549
  Activity: 2 µM
BT-474
  Activity: 1 µM
[3]
  selectivity ratio: 3 to 6
BT-20
  Activity: 1 µM
SK-BR-3
  Activity: 2 µM
[4]
  selectivity ratio: 3 to 6
MDA-MB-231 [5]
  Activity: 2 µM
[6]
  inhibition: Active
MDA-MB-231 [7]
  Activity: 10%
MDA-MB-231 [8]
  Ratio IC50: 8.4
[9]
  Activity: Active
[10]
  selectivity ratio: 3 to 6
MCF7 [11]
  Activity: Active
MCF7 [12]
  IC50: 0.69 µM
[13]
  selectivity ratio: 3 to 6
MCF7 [14]
  Ratio IC50: 37.3
[15]
  selectivity ratio: 3 to 6
MDA-MB-468
  Activity: 2 µM
MCF7 [16]
  Activity: 1 µM
[17]
  selectivity ratio: 3 to 6
[18]
  inhibition: inactive
LNCaP
  Activity: 2 µM
[19]
  selectivity ratio: 3 to 6
MCF7 [20]
  Activity: Active
MDA-MB-453
  Activity: 2 µM
[21]
  inhibition: Active
[22]
  selectivity ratio: 3 to 6
PC-3
  Activity: 2 µM
